Five compounds from ChEMBL document CHEMBL1782023, “Spirocyclic lignans from Guaiacum (Zygophyllaceae) induce apoptosis in human breast cancer cell lines” (J Nat Prod, 2011) can be followed below.

Active and inactive are the calls of the source. The calls are words filed in the database; no cut-off is given here. A value given as a limit tells only on which side of the number the result lay.

For assay [1], the system named is MDA-MB-231. Kind of assay: Cell cycle arrest in human MDA-MB-231 cells assessed as decrease in cells in S phase after 24 hrs using annexin V/propidium iodide staining by flow cytometry. The assay is classed as functional, cell-based. The method in brief:
(§1)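 Cells cultured in RPMI 1640 with 10% heat-inactivated FCS, 37 °C, 5% CO2. After 24 h of growth, cells were treated with test samples dissolved in DMSO for a further 24 h. Cell cycle distribution was measured by FACS with annexin V/propidium iodide double staining. For DNA content, singlet events were gated and 10 000-20 000 events were acquired. Read-out: percentage of cells in S phase and in sub-G0 phase.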

The subject of assay [2] is MDA-MB-231. Briefly: Cell cycle arrest in human MDA-MB-231 cells assessed as increase of cells in sub-G0 phase after 24 hrs using annexin V/propidium iodide staining by flow cytometry. Type of assay: functional, cell-based. The gist of the method:
as §1

In assay [3] the test system is MDA-MB-231. Briefly: Induction of apoptosis in human MDA-MB-231 cells assessed as loss of membrane […] at 1.2 to 30 ug/ml using Hoechst 33342/propidium iodide staining by FACS analysis. Type of assay: functional, cell-based. As to conditions: TDE = time-dependent effect.
Assay [4] relates to MDA-MB-231. Briefly: Induction of apoptosis in human MDA-MB-231 cells assessed as chromatin condensation at 1.2 to 30 ug/ml using Hoechst 33342/propidium iodide staining […]. The assay is classed as functional, cell-based. The note with it: TDE = time-dependent effect.
The subject of assay [5] is MDA-MB-231. Briefly: Induction of apoptosis in human MDA-MB-231 cells assessed as condensation of nucleus after 24 hrs using Hoechst 33342/propidium iodide staining […]. Type of assay: functional, cell-based.
Assay [6] relates to MDA-MB-231. Briefly: Induction of apoptosis in human MDA-MB-231 cells assessed as loss of membrane […] after 24 hrs using Hoechst 33342/propidium iodide staining by FACS analysis. The assay is classed as functional, cell-based.
The test system of assay [7] is MDA-MB-231. Kind of assay: Induction of apoptosis in human MDA-MB-231 cells assessed as condensation of cytoplasm after 24 hrs using Hoechst 33342/propidium iodide staining by FACS analysis. The assay is classed as functional, cell-based.
Assay [8] relates to MDA-MB-231. Briefly: Cell cycle arrest in human MDA-MB-231 cells assessed as decrease in cells in S phase at 30 ug/ml after 24 hrs using annexin V/propidium iodide staining by flow cytometry (reference value: 13%). Type of assay: functional. Also on record: scale not given: the % may be the effect or the level left. The method in brief: as §1
Assay [9] deals with MDA-MB-231. Briefly: Induction of apoptosis in human MDA-MB-231 cells assessed as chromatin segregation at 1.2 to 30 ug/ml using Hoechst 33342/propidium iodide staining […]. The assay is classed as functional, cell-based. The note with it: TDE = time-dependent effect.
The subject of assay [10] is MDA-MB-231. Briefly: Induction of apoptosis in human MDA-MB-231 cells assessed as chromatin condensation after 24 hrs using Hoechst 33342/propidium iodide staining […]. Type of assay: functional, cell-based.
The test system of assay [11] is MDA-MB-231. Kind of assay: Induction of apoptosis in human MDA-MB-231 cells assessed as condensation of nucleus at 1.2 to 30 ug/ml using Hoechst 33342/propidium iodide staining […]. Type of assay: functional, cell-based. The note with it: TDE = time-dependent effect.
Assay [12] concerns MDA-MB-231. Briefly: Induction of apoptosis in human MDA-MB-231 cells assessed as condensation of cytoplasm at 1.2 to 30 ug/ml […]. As to conditions: TDE = time-dependent effect. Type of assay: functional, cell-based.
The test system of assay [13] is MDA-MB-231. Kind of assay: Cytotoxicity against human MDA-MB-231 cells after 48 hrs by Alamar blue assay. Type of assay: functional, cell-based. The note with it: MDA-MB-231, 48 h. The gist of the method:
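Cells were seeded at 5000 per well and grown for 24 h. Samples were then added from DMSO solution, with 0.1% DMSO as vehicle control. After 48 h incubation, viability was read from Alamar blue colour spectrophotometrically at 540 nm.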

In assay [14] the test system is MDA-MB-231. Kind of assay: Induction of apoptosis in human MDA-MB-231 cells assessed as chromatin segregation after 24 hrs using Hoechst 33342/propidium iodide staining […]. The assay is classed as functional, cell-based.

For the compound `CC[C@@]1(O)C(=O)OCc2c1cc1n(c2=O)Cc2cc3ccccc3nc2-1`, in the assay on MDA-MB-231 [1], the Activity result was “Dose-dependent effect”. In the assay on MDA-MB-231 [2], the result was Active.

In the case of `C=C1[C@@H](c2ccc(O)c(OC)c2)O[C@@H](c2ccc(O)c(OC)c2)[C@@]12CCC1=C(C2)[C@@H](c2ccc(O)c(OC)c2)O[C@H]1c1ccc(O)c(OC)c1` [RAMONANIN A], the Activity entry in the assay on MDA-MB-231 [3] is “tde”; with MDA-MB-231 [1], “Dose-dependent effect”; in the assay on MDA-MB-231 [4], “tde”; in the assay with MDA-MB-231 [5], “Dose-dependent effect”; in the assay with MDA-MB-231 [6], “Dose-dependent effect”; in the assay with MDA-MB-231 [7] it was “Dose-dependent effect”. Besides, the Activity was under 4% with MDA-MB-231 [8]; “tde” in the assay on MDA-MB-231 [9]; “Dose-dependent effect” in the assay on MDA-MB-231 [10]; “tde” with MDA-MB-231 [11]; “tde” in the assay with MDA-MB-231 [12]; “Dose-dependent effect” with MDA-MB-231 [14]. Moreover, the result with MDA-MB-231 [2] was Active. The same compound showed an IC50 with MDA-MB-231 [13] of 18 µM.

Regarding `C=C1[C@H](c2ccc(O)c(OC)c2)O[C@H](c2ccc(O)c(OC)c2)[C@@]12CCC1=C(C2)[C@@H](c2ccc(O)c(OC)c2)O[C@H]1c1ccc(O)c(OC)c1` [RAMONANIN B], the Activity entry in the assay on MDA-MB-231 [1] is “Dose-dependent effect”; in the assay with MDA-MB-231 [8], under 4%. In addition, the result in the assay with MDA-MB-231 [2] was Active. In the assay on MDA-MB-231 [13], this compound registered a 50% inhibitory concentration (IC50) of 18 µM.

For `C=C1[C@@H](c2ccc(O)c(OC)c2)O[C@@H](c2ccc(O)c(OC)c2)[C@@]12CCC1=C(C2)[C@H](c2ccc(O)c(OC)c2)O[C@@H]1c1ccc(O)c(OC)c1` [RAMONANIN C], the half-inhibitory concentration (IC50) in the assay on MDA-MB-231 [13] came to 18 µM.

Compound `C=C1[C@@H](c2ccc(O)c(OC)c2)O[C@@H](c2ccc(O)c(OC)c2)[C@@]12CCC1=C(C2)[C@@H](c2ccc(O)c(OC)c2)O[C@@H]1c1ccc(O)c(OC)c1` [RAMONANIN D] registered an IC50 in the assay on MDA-MB-231 [13] of 18 µM.
